FGF22 binding: shifts melting point of recombinant human FGF22. Q9HCT0. AID 651658. recombinant FGF22 thermal shift, SYPRO orange fluorescence; percent of sucrose octasulfate shift, DMSO zero. activity (Tm shift, normalised), % at 9.99 µM. actives 1.5% (n = 340,000);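 active means mean Tm shift, scaled 0 neutral to 100 positive control, at about 1.3% or above, every replicate too, limit read from the data; inconclusive means no clear call, values can overlap the other calls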
Target sequence (Q9HCT0 whole entry, looked up): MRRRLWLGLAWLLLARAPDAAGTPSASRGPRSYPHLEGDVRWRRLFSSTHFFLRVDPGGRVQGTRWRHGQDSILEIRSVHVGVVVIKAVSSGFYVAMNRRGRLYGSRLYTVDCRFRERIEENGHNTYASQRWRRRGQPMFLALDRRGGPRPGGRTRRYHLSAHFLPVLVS
DENV2 CPE: inhibitors of DENV2 cytopathic effect; DENV2-infected cells, cytopathic effect rescue, plate reader; CPE inhibition, % at 9.99 µM; actives 1.7% (n = 350,000); AID 651640; in the data active means CPE inhibition above about 20%, passing the limit was not always enough; inconclusive means no clear call, values can overlap the other calls; tested in BHK-21 cells;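 further: 0% = median of neutral control wells and 100% = median of positive control wells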
SIRT5 inh: blocks human SIRT5 desuccinylation of peptide; Purified SirT5, succinyl-peptide AMC, trypsin-coupled fluorescence; inhibition, % at 15 µM; actives 1.1% (n = 330,000); AID 652115; in the data active means inhibition above about 15%; inconclusive means no clear call, values can overlap the other calls
Target sequence (Q9NXA8 whole entry, looked up): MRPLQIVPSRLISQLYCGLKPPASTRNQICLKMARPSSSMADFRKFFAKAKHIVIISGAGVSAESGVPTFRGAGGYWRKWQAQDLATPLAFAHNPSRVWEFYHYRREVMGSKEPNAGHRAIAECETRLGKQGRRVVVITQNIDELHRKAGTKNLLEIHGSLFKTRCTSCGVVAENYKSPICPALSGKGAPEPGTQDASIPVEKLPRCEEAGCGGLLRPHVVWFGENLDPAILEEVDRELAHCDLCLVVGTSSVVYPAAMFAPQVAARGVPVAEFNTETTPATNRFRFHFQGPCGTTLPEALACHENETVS
XiGFP reactiv: reactivates the inactive X chromosome in mouse fibroblasts; XiGFP mouse fibroblasts, % GFP-positive cells imaging, 3 d; cells co-treated with 5-aza-dC sensitizer; scaled so ellipticine positive control = 100%; activation, % at 7.58 µM; actives 0.055% (n = 360,000);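 active means mean normalized replicate activation at least 10% and every replicate at or above 10%; inconclusive means only one of the two criteria met; inactive means mean below 10% and not all replicates reach 10%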;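 further: 0% = median of on-plate neutral control wells and 100% = ellipticine 6 µM median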
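System: 68-5-11 XiGFP fibroblast line; Timing: 3 days compound exposure; Compound dosing: one concentration, pinned; Benchmarks: positive control ellipticine, 6 µM final; Buffer or medium: DMEM containing 5-aza-dC.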
ARNT TACC3 PPI: ARNT/TACC3 interaction disruption. Q9Y6A5. AlphaScreen His-ARNT PAS-B/GST-TACC3 binding, luminescence; TACC3 fragment carries E629A point mutation. inhibition, % at 9.99 µM. actives 0.66% (n = 390,000);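 active means mean inhibition of replicates at least 50% and at least half of replicates each reaching 50%; inconclusive means half or more replicates reach 50% but mean below 50%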;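 further: 0% = complete ARNT plus TACC3 wells and 100% = ARNT alone without TACC3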
FN deposition inh: fibronectin deposition inhibition; inhibition, % at 12.6 µM; actives 0.086% (n = 350,000); AH1F fibroblasts, Alexa488-fibronectin deposition fluorescence, overnight; AID 743247;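 active means mean inhibition across replicates of 30% or more, regardless of how many single replicates reach that level; inconclusive means mean under 30% yet at least half of replicates reach 30%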;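 further: positive control wells lacked labelled fibronectin entirely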
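Test system: AH1F fibroblast monolayer depositing Alexa488-labelled fibronectin into matrix. Input: 10000 cells per well. Technique: fluorescence, ex 485 nm, em 525 nm. Buffer or medium: DMEM plus 2% serum, read in PBS. Timing: 1 h cell adhesion before compound, then overnight fibronectin incubation. Compound: single dose, pinned. Read-out basis: inhibition from reduced deposited-fibronectin fluorescence.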
* marks the source's active call; other numbers are inactive results; u = inconclusive; x = not tested or not shown; ! = a repeat was not active. Compounds with a hit are over-represented: about 3.8% of the library has one in this group of screens.

SMILES | FGF22 binding | DENV2 CPE | SIRT5 inh | XiGFP reactiv | ARNT TACC3 PPI | FN deposition inh
O=C1c2cccc3c(O)ccc(c23)C(=O)N1Cc1ccco1 | 0 | 24* | 8 | 1 | -1 | -2
COc1ccc(NC(=O)CN(C)C(=O)c2cn(-c3ccccc3)nc2-c2cccs2)cc1 | 0 | 9 | -1 | 0 | 3 | -2
COc1ccc(NC(=O)N(C)C[C@@H]2Oc3ccc(NC(=O)Cc4cn(C)c5ccccc45)cc3C(=O)N([C@H](C)CO)C[C@H]2C)cc1 | 0 | u | 5 | 0 | -1 | x
CC1(C)CC(=O)C=C(c2ccc(-c3ccc4[nH]ccc4c3)cc2)C1=O | 0 | 7 | -3 | 0 | x | x
COC(=O)C[C@@H]1C[C@H]2c3cc(NC(=O)C4CCC4)ccc3O[C@H]2[C@H](CO)O1 | 0 | 7 | 2 | 0 | -8 | -2
CCn1cc(C(=O)NC(C)CCc2ccccc2)c(=O)c2cc(S(=O)(=O)N(C)C)ccc21 (stereo not given) | 0 | 51* | -3 | 0 | 0 | -6
COc1ccc(-n2c(=S)[nH]c3c(oc4ccccc43)c2=O)cc1 | x | x | x | 0 | -11 | -2
CCNC(=O)CC1C(=O)N(c2ccc(OC)cc2)C(=O)N1Cc1ccc(OC)cc1 (stereo not given) | x | x | x | x | -1 | 0
CCOC(=O)/C=C1\SCC(=O)N1CC(=O)NCCc1ccc(F)cc1 | 0 | -2 | -5 | 0 | -2 | 1
CO[C@H]1CN(C)C(=O)c2cc(NS(=O)(=O)c3cccc(F)c3)ccc2OC[C@@H](C)N(Cc2cc(F)ccc2F)C[C@@H]1C | 0 | 22* | 13 | 0 | -12 | x
COc1ccccc1-c1ccc2c(c1)O[C@H](CN(C)Cc1ccc3c(c1)OCO3)[C@H](C)CN([C@H](C)CO)S2(=O)=O | 0 | -2 | 22* | 0 | 15 | x
COCC(=O)N1C[C@H](C)[C@H](OC)CN(C)C(=O)c2ccc(NC(=O)NC(C)C)cc2OC[C@@H]1C | 0 | 3 | -6 | 0 | -8 | -9
CCOC(=O)Nc1ccc(C(=O)Oc2ccccc2)c(O)c1 | 0 | -4 | -3 | x | -3 | x
CO[C@@H]1CN(C)C(=O)c2ccc(NC(C)=O)cc2OC[C@@H](C)N(Cc2cncnc2)C[C@@H]1C | x | x | x | 0 | x | 0
N#C[C@@H]1N[C@H](CO)[C@H]1c1ccccc1 | 0 | 38* | 7 | 0 | -7 | 7
CO[C@@H]1CN(C)C(=O)c2ccc(NC(=O)c3ccc4c(c3)OCO4)cc2OC[C@H](C)N(CCC(F)(F)F)C[C@H]1C | -1 | -2 | 16* | 0 | -1 | 0
COc1cccc(CNC(=O)c2cc3c(c(-c4cccc(-c5ccncc5)c4)n2)[C@@H](CCO)N([S@](=O)C(C)(C)C)C3)c1 | 0 | -7 | 1 | 0 | 5 | 26
CCOc1ccccc1NC(=O)c1nc(-c2ccccc2)oc1C | 43* | -1 | -2 | 0 | -5 | 1
CNC[C@H]1OCCCC[C@@H](C)Oc2ccc(NC(=O)Cc3ccccc3)cc2C(=O)N([C@@H](C)CO)C[C@H]1C | 0 | -9 | 3 | 0 | 28 | x
NC(=O)CNc1n[nH]c(=S)[nH]c1=O | 43* | 1 | 7 | 0 | x | 0
O=C(C1CCCC1)N1CC2(C1)[C@H](c1ccccc1)[C@H](CO)N2Cc1nccs1 | x | u | 18* | 0 | x | 4
C[C@H]1CN([C@@H](C)CO)C(=O)c2cc(NC(=O)CCC(F)(F)F)ccc2O[C@H]1CN(C)CC1CCCCC1 | x | -6 | 4 | -1 | -3 | -6
CC(C)CC#Cc1ccc2c(c1)O[C@@H](CN(C)Cc1cccc(F)c1)[C@H](C)CN([C@H](C)CO)S2(=O)=O | 0 | -31 | 16* | 0 | 5 | 1
c1ccc(CCCNc2ncnc3nc[nH]c23)cc1 | 0 | 4 | 18* | 0 | -3 | 8
C[C@H]1CN([C@@H](C)CO)S(=O)(=O)c2ccc(-c3ccncc3)cc2O[C@H]1CN(C)C(=O)C1CCCCC1 | x | x | x | 2 | x | x
SMILES | FGF22 binding | DENV2 CPE | SIRT5 inh | XiGFP reactiv | ARNT TACC3 PPI | FN deposition inh
COc1cc(OC)nc(NC(=O)NS(=O)(=O)c2ccccc2Cl)n1 | 40 | 4 | -1 | 0 | 12 | -2
COc1cccc(CNC(=O)[C@H]2[C@H](CO)[C@H]3Cn4c(ccc(-c5ccncc5)c4=O)[C@H]3N2C)c1 | 1 | 138* | -1 | 0 | -4 | x
Cn1cc(Br)c(C(=O)Nc2c(F)c(F)c(F)c(F)c2F)n1 | 0 | -3 | 21* | 0 | -6 | 0
C[C@H](CO)N1C[C@H](C)[C@H](CN(C)C(=O)Nc2ccc(F)cc2)Oc2ncc(-c3ccc(F)cc3)cc2C1=O | x | x | x | 0 | x | 1
O=C1C(Cl)=C(N2CCN(c3ccccc3[N+](=O)[O-])CC2)C(=O)c2ccccc21 | -1 | -10 | 2 | 35* | -8 | 4
O=C(COC(=O)C1CC1)Nc1ncc(C(F)(F)F)cc1Cl | 44* | 0 | -3 | 0 | -7 | -3
Cc1noc(C)c1NC(=O)Nc1ccc2c(c1)CC(=O)N([C@H](C)CO)C[C@H](C)[C@H](CN(C)C(=O)Nc1ccccc1)O2 | 0 | 20* | -1 | 2 | -5 | x
Oc1ccc(C=NNc2ccccn2)c(O)c1 | 0 | -1 | 7 | 1 | 60* | 18
C[C@@H]1CN([C@@H](C)CO)C(=O)c2cc(C#CCN(C)C)cnc2O[C@@H]1CN(C)Cc1ccncc1 | 0 | -4 | 2 | 0 | 7 | 5
O=C(N/N=C/c1c[nH]c2ccccc12)c1ccc([N+](=O)[O-])cc1Cl | x | x | x | x | -18 | x
CC1=NN(c2ccccc2)C(=O)/C1=C/c1cccs1 | x | x | x | 0 | -19 | 4
CN(C)N1C(N)=C(C#N)C(c2ccc(F)cc2)C2=C1CC(C)(C)CC2=O (stereo not given) | 0 | 9 | -1 | 0 | 0 | 5
CC1CCCC(C)N1C(=O)COC(=O)CCC(=O)c1ccc(F)cc1 (stereo not given) | 0 | 8 | -1 | 0 | x | 9
